A selection: hits, their analogues and other compounds. The true share with any hit is near 2.9%.
RBBP9 inhibitor = inhibitors of human serine hydrolase RBBP9. inhibition, % at 7.94 µM. O75884. recombinant RBBP9, FP-Rh probe fluorescence polarization. 220,000 tested, 0.2% active;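 active = inhibition above the campaign mean of all tested compounds plus 3 SD, cut at about 14% in these data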
Target sequence (O75884 whole entry, looked up): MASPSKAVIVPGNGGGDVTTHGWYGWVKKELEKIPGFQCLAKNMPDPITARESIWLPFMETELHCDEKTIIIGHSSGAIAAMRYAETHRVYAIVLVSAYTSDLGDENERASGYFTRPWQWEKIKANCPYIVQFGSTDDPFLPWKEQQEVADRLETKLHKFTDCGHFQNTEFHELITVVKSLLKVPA
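Material: RBBP9 protein. Amount: RBBP9 at 2.5 µM in dispensed solution, before mixing. Schedule: 30 min then 45 min, 25 °C. Medium: Tris buffer pH 8.0, NaCl, Pluronic. Measured by: fluorescence polarization. Measure: percent inhibition from mP, scaled between DMSO and no-protein wells. Replication: one well per compound.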
Runt-SMMHC FRET = inhibitors of human RUNX1 Runt domain binding to CBFb-SMMHC | AID 1434 | 220,000 tested, 0.74% active | inhibition, % at 20 µM | Cerulean-Runt/Venus-CBFb-SMMHC FRET ratio 530/480, 1 h | Q01196+Q13951;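 active = mean inhibition across duplicate retests at 20 µM reaching about 50%, limit read from the data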;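 note: inhibitors lower the FRET ratio by blocking Runt binding to CBFb-SMMHC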
Runt-CBFb FRET = inhibitors of human RUNX1 Runt domain binding to CBFb. 220,000 tested, 0.46% active. Cerulean-Runt/Venus-CBFb FRET ratio 530/480, 1 h. AID 1496. Q01196+Q13951. inhibition, % at 20 µM;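 active = inhibition over about 50% at 20 µM in the single-dose screen, limit read from the data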
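Reagent – Venus-CBFb binding partner, 100 nM · Assay system – Cerulean-tagged RUNX1 Runt domain (FRET donor) fusion protein · Input – 100 nM per protein · Incubation – two 1 h room-temperature incubations shielded from light · Measured by – FRET fluorescence · Medium – Tris buffer pH 7.5 with salts and BSA · Benchmarks – unlabeled CBFb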
Hck-Nef inh = blocks Nef-activated human Hck kinase; AID 463187; inhibition, % at 20 µM; 220,000 tested, 0.68% active; Recombinant Hck-YEEI plus Nef, Z-Lyte FRET kinase assay;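 active = Hck-Nef kinase inhibition above about 50%, limit read from the data; inactive = inhibition below that limit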
Target sequence (P08631 whole entry, looked up): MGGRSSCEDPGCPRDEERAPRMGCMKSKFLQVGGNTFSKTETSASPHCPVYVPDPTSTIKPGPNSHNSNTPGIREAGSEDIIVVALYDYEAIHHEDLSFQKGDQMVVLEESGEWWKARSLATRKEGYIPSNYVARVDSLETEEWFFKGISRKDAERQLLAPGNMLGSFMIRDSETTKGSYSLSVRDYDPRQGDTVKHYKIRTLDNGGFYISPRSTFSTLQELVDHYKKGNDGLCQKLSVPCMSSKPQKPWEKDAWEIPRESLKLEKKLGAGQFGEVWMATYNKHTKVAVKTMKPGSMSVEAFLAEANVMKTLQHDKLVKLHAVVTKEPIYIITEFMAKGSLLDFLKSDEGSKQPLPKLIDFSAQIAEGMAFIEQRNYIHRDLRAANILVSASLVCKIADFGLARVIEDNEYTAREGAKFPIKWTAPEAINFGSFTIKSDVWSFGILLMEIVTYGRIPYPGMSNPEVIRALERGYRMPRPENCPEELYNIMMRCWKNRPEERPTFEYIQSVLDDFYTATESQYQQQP
M18AAP inhibitor = PfM18AAP enzyme inhibition; 290,000 tested, 1.2% active; inhibition, % at 7.35 µM; recombinant PfM18AAP, H-Glu-NHMec fluorogenic cleavage;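 active = inhibition above the campaign mean inhibition over all tested compounds plus 3 SD, cut at about 28% in these data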
RanGTP-Imp inh = disruptors of Ran-importin-beta complex formation – biochemical, FRET, CFP-Ran, YFP-importin-beta, homogeneous, primary screen. 300,000 tested, 1.1% active. AID 2216. inhibition, % (concentration not given with the values). cell-free CFP-Ran/YFP-importin-beta FRET ratio;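 active = more than half of the replicate wells show a fall in the fluorescence ratio signal beyond about 16%, limit read from the data, passing the limit was not always enough; inconclusive = exactly half of the replicate wells pass the set limit; inactive = fewer than half of replicates pass the limit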
A number is an active result.

CCNC(=O)N1C(CC(=O)OCC)C(=O)NC2CCCCC21 (stereo unspecified) was read as RBBP9 inhibitor inactive, Runt-SMMHC FRET inactive, Runt-CBFb FRET inactive, Hck-Nef inh inactive, M18AAP inhibitor inactive and RanGTP-Imp inh inactive.
CC(=Nc1cccc(C)c1)c1sc2ccccc2c1O was read as RBBP9 inhibitor inactive, Runt-SMMHC FRET 68, Runt-CBFb FRET inactive, Hck-Nef inh inactive, M18AAP inhibitor inactive and RanGTP-Imp inh 26.
CC1CC1c1ccc(/C=C(\C#N)C(=O)Nc2cc(Cl)ccc2Cl)o1 (stereo unspecified) was read as RBBP9 inhibitor inactive, Runt-SMMHC FRET inactive, Runt-CBFb FRET inactive, Hck-Nef inh inactive, M18AAP inhibitor inactive and RanGTP-Imp inh 23.8.
`CC(C)c1ccc(C(CC(=O)O)N2Cc3ccccc3C2=O)cc1` (stereo unspecified) gave M18AAP inhibitor inactive and RanGTP-Imp inh inactive.
`O=C(NNC(=O)c1cc(-c2cccc(Br)c2)nc2ccccc12)c1csc(N2CCOCC2)n1` gave RanGTP-Imp inh inactive.
CCCOc1ccc2cc(C(=O)NCc3ccccc3)c(=O)oc2c1 was read as M18AAP inhibitor inactive and RanGTP-Imp inh 58.9.
COc1ccc(-c2csc(=Nc3ccccc3)n2CCO)cc1 was read as RBBP9 inhibitor inactive, Runt-SMMHC FRET inactive, Runt-CBFb FRET inactive, Hck-Nef inh inactive, M18AAP inhibitor 30 and RanGTP-Imp inh inactive.
Screening CSc1nc(NCCCN(C)C)c2c3c(sc2n1)CN(C)CC3 returned M18AAP inhibitor 29.2 and RanGTP-Imp inh inactive.
Cc1c(Cc2ccccc2)sc(N)c1C(N)=O was read as RBBP9 inhibitor inactive, Runt-SMMHC FRET inactive, Runt-CBFb FRET inactive, Hck-Nef inh inactive, M18AAP inhibitor 42 and RanGTP-Imp inh inactive.
Cc1ccc(O)c(CNc2cccc3cccnc23)c1 was read as RBBP9 inhibitor inactive, Runt-SMMHC FRET inactive, Runt-CBFb FRET inactive, Hck-Nef inh inactive, M18AAP inhibitor inactive and RanGTP-Imp inh inactive.
Screening N#C/C(=C\c1ccc(-c2ccc(S(=O)(=O)N3CCOCC3)cc2)o1)C(=O)NC1CC1 returned RBBP9 inhibitor inactive, Runt-SMMHC FRET inactive, Runt-CBFb FRET inactive, Hck-Nef inh inactive and M18AAP inhibitor inactive.
`N#CC(c1nc2ccccc2nc1N1CCOCC1)S(=O)(=O)c1ccccc1` (stereo unspecified) gave RBBP9 inhibitor inactive, Runt-SMMHC FRET inactive, Runt-CBFb FRET inactive, Hck-Nef inh inactive, M18AAP inhibitor inactive and RanGTP-Imp inh 16.3.
O=C(CCC1N=C2c3ccccc3N=C(SCc3ccc(F)cc3)N2C1=O)NCc1ccco1 (stereo unspecified) was read as RBBP9 inhibitor inactive, Runt-SMMHC FRET inactive, Runt-CBFb FRET inactive, Hck-Nef inh inactive, M18AAP inhibitor inactive and RanGTP-Imp inh inconclusive.
O=C(Cn1nc(-c2cccc(Cl)c2)ccc1=O)Nc1ccc(C(=O)NC2CC2)cc1 was read as RBBP9 inhibitor inactive, Runt-SMMHC FRET inactive, Runt-CBFb FRET inactive, Hck-Nef inh inactive, M18AAP inhibitor inactive and RanGTP-Imp inh inactive.
CCN(CC)c1ccc([N+](=O)[O-])cc1/C=N/NC(=O)CC#N was read as RBBP9 inhibitor inactive, Runt-SMMHC FRET inactive, Runt-CBFb FRET inactive, Hck-Nef inh inactive, M18AAP inhibitor inactive and RanGTP-Imp inh inactive.
`COc1ccc(C(=O)CCS(=O)(=O)c2ccc(C)cc2)cc1OC` gave M18AAP inhibitor inactive and RanGTP-Imp inh inactive.
`Cc1ccc2[nH]c3ccccc3c(=O)c2c1` gave M18AAP inhibitor inactive and RanGTP-Imp inh 114.
For COc1cc(OC)c2c(O)c3c(c(-c4c5c(c(O)c6c(OC)cc(OC)cc46)CO[C@@H](C)[C@H]5O)c2c1)[C@H](O)[C@H](C)OC3 the results were RBBP9 inhibitor inactive, Runt-SMMHC FRET inactive, Runt-CBFb FRET inactive, Hck-Nef inh 51, M18AAP inhibitor inactive and RanGTP-Imp inh inconclusive.
O=c1cc(CN2CCOCC2)c2cc(Cl)c(O)cc2o1 was read as M18AAP inhibitor inactive and RanGTP-Imp inh 73.3.
Screening O=C(CCS(=O)(=O)c1ccc(Br)s1)NC1CCCC1 returned RBBP9 inhibitor inactive, Runt-SMMHC FRET inactive, Runt-CBFb FRET inactive, Hck-Nef inh inactive, M18AAP inhibitor inactive and RanGTP-Imp inh inactive.
Screening CC1(C)CC(=O)c2cc3c(N)c(C(=O)NCc4ccccc4)sc3nc2C1 returned RBBP9 inhibitor inactive, Runt-SMMHC FRET inactive, Runt-CBFb FRET inactive, Hck-Nef inh inactive, M18AAP inhibitor inactive and RanGTP-Imp inh inactive.
CCN(CC)CCCNC(=O)CCC(=O)Nc1ccc2nc(N3CCC(C)CC3)cc(C)c2c1 was read as RBBP9 inhibitor inactive, Runt-SMMHC FRET inactive, Runt-CBFb FRET inactive, Hck-Nef inh 88, M18AAP inhibitor inactive and RanGTP-Imp inh inactive.
Cc1ccc(C2C(C#N)=C(N)Oc3cc(N)ccc32)cc1 (stereo unspecified) was read as M18AAP inhibitor inactive and RanGTP-Imp inh 90.0.
`CCN(CC)CCCNC(=O)C1CCC(=O)N(c2ccc(OC)cc2)C1c1ccc(F)cc1` (stereo unspecified) gave RBBP9 inhibitor inactive, Runt-SMMHC FRET inactive, Runt-CBFb FRET inactive, Hck-Nef inh inactive, M18AAP inhibitor inactive and RanGTP-Imp inh 54.
Screening CCOc1ccccc1C(=O)N(Cc1sccc1C)C1CCS(=O)(=O)C1 (stereo unspecified) returned M18AAP inhibitor inactive and RanGTP-Imp inh inactive.
Cc1cc(=O)oc2cc(O)ccc12 was read as RanGTP-Imp inh inactive.
`COC(=O)C1=C(O)/C(=C\c2cc(C)n(-c3ccccc3F)c2C)N=C1C` gave RBBP9 inhibitor inactive, Runt-SMMHC FRET inactive, Hck-Nef inh inactive, M18AAP inhibitor inactive and RanGTP-Imp inh inactive.
COc1cccc(C(=O)Nc2ccc(NC(=O)C3CC=CCC3C(=O)O)cc2)c1 (stereo unspecified) was read as M18AAP inhibitor inactive.
`COc1ccc(OC)c(S(=O)(=O)Nc2cccc(O)c2)c1` gave RanGTP-Imp inh inactive.
`COCCSc1ccccc1C(=O)NCc1ccco1` gave RBBP9 inhibitor inactive, Runt-SMMHC FRET inactive, Runt-CBFb FRET inactive, Hck-Nef inh inactive, M18AAP inhibitor 29.9 and RanGTP-Imp inh inactive.
`Cc1ccc(S(=O)(=O)c2cc3c(=O)n4ccccc4nc3n(Cc3ccco3)c2=N)cc1C` gave RBBP9 inhibitor inactive, Runt-SMMHC FRET inactive, Runt-CBFb FRET inactive, Hck-Nef inh inactive, M18AAP inhibitor inactive and RanGTP-Imp inh 76.
`Cc1ccc2cccc(NC3OC(=O)c4ccccc43)c2n1` (stereo unspecified) gave RBBP9 inhibitor inactive, Runt-SMMHC FRET inactive, Runt-CBFb FRET inactive, Hck-Nef inh inactive, M18AAP inhibitor 28 and RanGTP-Imp inh inactive.

Compound activity as filed in PubChem.
